Source: ChEMBL document CHEMBL1128227, “Cosalane analogues with enhanced potencies as inhibitors of HIV-1 protease and integrase” (J Med Chem, 1995)

Key:
[1] = test system: HEL; test: Antiviral activity was determined against Herpes simplex virus -1 TK- in HEL cells by measuring concentration required to reduce virus induced cytopathogenicity by 50%.; format: functional, cell-based; settings: Homo sapiens
[2] = test system: Vero; test: Antiviral activity was determined against Junin virus in Vero cells by measuring concentration required to reduce virus induced cytopathogenicity by 50%.; format: functional, cell-based; settings: Chlorocebus sabaeus
[3] = test system: MT4; test: Viral cytopathicity against HIV -2 (LAV-2 rod)strain determined in MT-4 cells; format: functional, cell-based; settings: Homo sapiens
[4] = test system: MOLT-4; test: Gaint cell formation between HIV-2 (LAV-2 rod) infected HUT-78 cells and uninfected MOLT-4(clone-8)cells; format: functional, cell-based; settings: Homo sapiens
In short: (§1)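 Syncytium assay: HUT-78 cells persistently infected with HIV-1 (HTLV-IIIB) or HIV-2 (LAV-2ROD) were co-cultured with uninfected MOLT-4 (clone 8) cells, and giant-cell formation was scored. Compounds tested as ammonium salts. Values are means of at least two experiments.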

[5] = test system: MDCK; test: Antiviral activity was determined against Influenza virus A(strain Ishikawa) in MDCK cells by measuring concentration required to reduce virus induced cytopathogenicity by 50%.; format: functional, cell-based; settings: Canis lupus familiaris
In short: (§2)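 Tested in MDCK cells, with compound applied right after infection and left on. Cytopathic effect of influenza A (Ishikawa) or B (Singapore) was read at day 5 pi. IC50 is the concentration halving cytopathogenicity, in µg/mL.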

[6] = test system: HEL; test: Antiviral activity was determined against Herpes simplex virus -1 in HEL cells by measuring concentration required to reduce virus induced cytopathogenicity by 50%.; format: functional, cell-based; settings: Homo sapiens
[7] = test system: Vero; test: Antiviral activity was determined against Tacaribe virus in Vero cells by measuring concentration required to reduce virus induced cytopathogenicity by 50%.; format: functional, cell-based; settings: Chlorocebus sabaeus
[8] = test system: MT4; test: Cytotoxical effect against MT-4 cell lines was determined by reduction of cellular viability. data represent mean value of at least two separate experiments.; format: functional; settings: Homo sapiens
In short: (§3)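 Compounds tested as ammonium salts. Cytotoxicity in CEM-SS, MT-4 or PBL cultures taken from the reduction in cellular viability. Values are means of at least two separate experiments.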

[9] = test system: HeLa; test: Antiviral activity was determined against Respiratory syncytial virus(strain Long) in HeLa cells by measuring concentration required to reduce virus induced cytopathogenicity by 50%.; format: functional, cell-based; settings: Homo sapiens
In short: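 RSV cytopathicity in HeLa cells. Compound added immediately after virus infection and left in the culture. Virus-induced cytopathogenicity scored at day 5 post-infection. IC50 in μg/mL.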

[10] = test system: MDCK; test: Antiviral activity was determined against Influenza virus B(strain Singapore) MDCK cells by measuring concentration required to reduce virus induced cytopathogenicity by 50%.; format: functional, cell-based; settings: Canis lupus familiaris; in short: as §2
[11] = target: Human immunodeficiency virus type 1 integrase (Human immunodeficiency virus 1, UniProt Q7ZJM1); test: Inhibition of HIV -1 Integrase
In short: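 Purified HIV-1 integrase. 3'-processing and strand-transfer (integration) activities were measured with synthetic double-stranded oligonucleotides mimicking viral DNA ends. Compounds tested as ammonium salts. Values are means of at least two experiments.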

[12] = test system: MDCK; test: Anti viral activity against MDCK cytotoxicity by minimum cytotoxic concentration that causes a microscopically detectable alteration of normal cell morphology after 2 day of treatment.; format: functional; settings: Canis lupus familiaris, 48 h
[13] = organism: Homo sapiens; test: Inhibition of p24 production in Peripheral blood lymphocytes; format: functional, organism-based
In short: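 Phytohemagglutinin-stimulated peripheral blood lymphocytes infected with HIV-1 WUJO. Read-out is virion-associated p24 production. Compounds tested as ammonium salts. Values are means of at least two experiments.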

[14] = organism: Homo sapiens; test: Cytotoxical effect against PBL cell lines was determined by reduction of cellular viability. data represent mean value of at least two separate experiments.; format: functional; in short: as §3
[15] = test system: HEL; test: Antiviral activity was determined against Herpes simplex virus -1 TK-/TK+ in HEL cells by measuring concentration required to reduce virus induced cytopathogenicity by 50%.; format: functional, cell-based; settings: Homo sapiens
[16] = test system: HEL; test: Antiviral activity was determined against Human cytomegalovirus (strain Davis) in HEL cells by measuring concentration required to reduce virus induced cytopathogenicity by 50%.; format: functional, cell-based
[17] = test system: Vero; test: Anti viral activity against Vero cellular cytotoxicity by minimum cytotoxic concentration that causes a microscopically detectable alteration of normal cell morphology after 2 day of treatment.; format: functional; settings: Chlorocebus sabaeus, 48 h
[18] = test system: MT4; test: Viral cytopathicity against HIV -I (HTLV-IIIb) strain determined in MT-4 cells; format: functional, cell-based; settings: Homo sapiens
[19] = test system: MOLT-4; test: Gaint cell formation between HIV-1 (HTLV-IIIB) infected HUT-78 cells and uninfected MOLT-4(clone-8)cells; format: functional, cell-based; settings: Homo sapiens; in short: as §1
[20] = test system: HeLa; test: Anti viral activity against HeLa cytotoxicity by minimum cytotoxic concentration that causes a microscopically detectable alteration of normal cell morphology after 2 day of treatment.; format: functional; settings: Homo sapiens, 48 h
[21] = test system: HEL; test: Anti viral activity against HEL cytotoxicity by minimum cytotoxic concentration that causes a microscopically detectable alteration of normal cell morphology after 2 day of treatment.; format: functional; settings: Homo sapiens, 48 h
[22] = test system: CCRF-CEM; test: Cytotoxical effect against CEM cell lines was determined by reduction of cellular viability. data represent mean value of at least two separate experiments.; format: functional; settings: Homo sapiens; in short: as §3
[23] = target: Human immunodeficiency virus type 1 protease (Human immunodeficiency virus 1, UniProt Q72874); test: Inhibition of HIV -1 protease
In short: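 Purified HIV-1 protease with the peptide substrate Ala-Ser-Glu-Asn-Tyr-Pro-Ile-Val-Glu-amide. Cleavage quantified by reverse-phase HPLC. Compounds tested as ammonium salts. Values are means of at least two experiments.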

[24] = test system: HEL; test: Antiviral activity was determined against Vaccinia virus in HEL cells by measuring concentration required to reduce virus induced cytopathogenicity by 50%.; format: functional, cell-based; settings: Homo sapiens
[25] = test system: HEL; test: Antiviral activity was determined against (Herpes simplex virus -2) by concentration required to reduce virus induced cytopathogenicity by 50%.; format: functional, cell-based; settings: Homo sapiens
[26] = test system: HEL; test: Antiviral activity was determined against Vesicular stomatitis virus in HEL cells by measuring concentration required to reduce virus induced cytopathogenicity by 50%.; format: functional, cell-based; settings: Homo sapiens

Sequence of Human immunodeficiency virus type 1 integrase (Q7ZJM1 whole entry): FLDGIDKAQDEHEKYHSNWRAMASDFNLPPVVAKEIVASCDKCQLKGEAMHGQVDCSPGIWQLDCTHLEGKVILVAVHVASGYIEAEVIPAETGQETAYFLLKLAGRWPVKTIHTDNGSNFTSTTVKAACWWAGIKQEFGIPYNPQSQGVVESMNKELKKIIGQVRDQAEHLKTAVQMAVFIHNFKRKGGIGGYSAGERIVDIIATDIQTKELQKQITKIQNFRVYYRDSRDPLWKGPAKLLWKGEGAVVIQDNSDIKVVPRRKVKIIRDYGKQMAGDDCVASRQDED

Work on `CCCCCC=C(c1cc(Cl)c(O)c(C(=O)NO)c1)c1cc(Cl)c(O)c(C(=O)NO)c1` yielded an IC50 [1] of 5 µM, an IC50 [2] greater than 2000 nM and an IC50 [3] greater than 40 µM. The IC50 [4] was 40 µM, the IC50 [5] was greater than 4 µM and the IC50 [6] was 5 µM. The IC50 [7] was greater than 2000 nM, the CC50 [8] was greater than 40 µM and the IC50 [9] was greater than 4 µM. It also gave an IC50 [10] greater than 4 µM, an IC50 [11] of 4 µM and a CC50 [12] of 4 µM. It also gave an IC50 [13] of 112 µM, a CC50 [14] of 148 µM and an IC50 [15] greater than 5 µM. The IC50 [16] was greater than 5 µM, the CC50 [17] was 5 µM and the IC50 [18] was 21.9 µM. For the same compound, the IC50 [19] was 8 µM, the CC50 [20] was 4 µM and the CC50 [21] was 20 µM. It also gave a CC50 [22] of 36.2 µM, an IC50 [23] of 58 µM and an IC50 [24] of 5 µM. The IC50 [25] was greater than 5 µM and the IC50 [26] was greater than 20 µM.
